According to ChEMBL document CHEMBL1157126, “Synthesis and biological activity of N(4)-phenylsubstituted-6-(2,4-dichloro phenylmethyl)-7H-pyrrolo[2,3-d]pyrimidine-2,4-diamines as vascular endothelial growth factor receptor-2 inhibitors and antiangiogenic and antitumor agents” (Bioorg Med Chem, 2010):
Activity calls are given as the source filed them. No cut-off for these calls is given here.

Biological target: Epidermal growth factor receptor (Homo sapiens, UniProt P00533)
Experiment: Inhibition of EGFR phosphorylation in human A431 cells after 10 mins by FLISA
Format: cell-based, A-431
Conditions: not given

Chain of Epidermal growth factor receptor (P00533 whole entry): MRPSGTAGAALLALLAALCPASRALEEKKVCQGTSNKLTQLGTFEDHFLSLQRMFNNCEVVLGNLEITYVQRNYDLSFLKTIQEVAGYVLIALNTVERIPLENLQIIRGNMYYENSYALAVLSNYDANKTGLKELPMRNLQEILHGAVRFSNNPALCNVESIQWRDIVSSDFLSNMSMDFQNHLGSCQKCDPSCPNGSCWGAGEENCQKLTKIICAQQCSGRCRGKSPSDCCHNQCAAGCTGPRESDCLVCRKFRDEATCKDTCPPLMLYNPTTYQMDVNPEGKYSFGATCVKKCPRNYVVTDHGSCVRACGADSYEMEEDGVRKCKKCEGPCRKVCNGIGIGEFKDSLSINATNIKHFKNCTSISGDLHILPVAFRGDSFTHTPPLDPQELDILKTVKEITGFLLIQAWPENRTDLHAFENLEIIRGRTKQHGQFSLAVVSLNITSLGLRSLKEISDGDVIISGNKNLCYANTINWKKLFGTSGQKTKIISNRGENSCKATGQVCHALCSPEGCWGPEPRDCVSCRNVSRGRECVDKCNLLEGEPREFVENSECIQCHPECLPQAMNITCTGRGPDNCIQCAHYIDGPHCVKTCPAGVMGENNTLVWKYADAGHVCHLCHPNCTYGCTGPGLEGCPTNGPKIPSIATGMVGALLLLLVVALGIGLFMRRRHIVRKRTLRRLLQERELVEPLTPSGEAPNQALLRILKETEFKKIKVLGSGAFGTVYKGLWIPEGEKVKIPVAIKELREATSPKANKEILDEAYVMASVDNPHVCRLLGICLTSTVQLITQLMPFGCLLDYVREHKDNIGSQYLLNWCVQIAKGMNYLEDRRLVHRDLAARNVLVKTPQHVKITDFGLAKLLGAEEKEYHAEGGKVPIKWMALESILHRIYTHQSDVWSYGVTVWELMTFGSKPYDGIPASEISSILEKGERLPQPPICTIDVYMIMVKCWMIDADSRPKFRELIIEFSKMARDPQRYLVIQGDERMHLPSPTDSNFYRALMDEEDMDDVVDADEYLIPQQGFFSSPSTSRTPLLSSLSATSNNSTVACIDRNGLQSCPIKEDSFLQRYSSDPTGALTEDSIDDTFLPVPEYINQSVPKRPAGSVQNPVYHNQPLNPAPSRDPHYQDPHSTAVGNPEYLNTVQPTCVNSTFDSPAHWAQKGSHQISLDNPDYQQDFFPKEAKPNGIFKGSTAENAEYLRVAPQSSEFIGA

| Compound | IC50 [µM] |
| --- | --- |
| Nc1nc(Nc2cccc(C(F)(F)F)c2)c2cc(Cc3ccc(Cl)cc3Cl)[nH]c2n1 | 27.2 |
| C#Cc1cccc(Nc2ncnc3[nH]c(Cc4ccc(Cl)cc4Cl)cc23)c1 | > 300 |
| Nc1nc(Nc2ccc(Br)cc2Cl)c2cc(Cc3ccc(Cl)cc3Cl)[nH]c2n1 | > 300 |
| CC(C)c1ccc(Nc2nc(N)nc3[nH]c(Cc4ccc(Cl)cc4Cl)cc23)cc1 | 45.6 |
| CC(C)c1ccccc1Nc1nc(N)nc2[nH]c(Cc3ccc(Cl)cc3Cl)cc12 | 96.4 |

Next, values leading:

| IC50 [µM] | Compound |
| --- | --- |
| 91.7 | Nc1nc(Nc2ccc(C(F)(F)F)c(F)c2)c2cc(Cc3ccc(Cl)cc3Cl)[nH]c2n1 |
| > 300 | Clc1ccc(Cc2cc3c(Nc4cccc(Br)c4)ncnc3[nH]2)c(Cl)c1 |
| 33.1 | FC(F)(F)c1cccc(Nc2ncnc3[nH]c(Cc4ccc(Cl)cc4Cl)cc23)c1 |
| > 300 | Cc1ccccc1Cc1cc2c(Nc3cccc(Br)c3)ncnc2[nH]1 |
| 2.5 | Nc1nc(Nc2ccc(Cl)cc2F)c2cc(Cc3ccc(Cl)cc3Cl)[nH]c2n1 |
| 55.2 | C#Cc1cccc(Nc2nc(N)nc3[nH]c(Cc4ccc(Cl)cc4Cl)cc23)c1 |
| 162 | Nc1nc(Nc2cccc(F)c2)c2cc(Cc3ccc(Cl)cc3Cl)[nH]c2n1 |
| > 300 | COc1ccc(OC)c(Cc2cc3c(Nc4cccc(Br)c4)ncnc3[nH]2)c1 |

Biological target: T1, Vascular endothelial growth factor receptor 2 (Homo sapiens, UniProt P35968)
Experiment: Ratio of semaxanib IC50 to compound IC50 for VEGFR2 phosphorylation in human U251 cells
Format: cell-based
Conditions: U-251

T1 sequence (P35968 whole entry): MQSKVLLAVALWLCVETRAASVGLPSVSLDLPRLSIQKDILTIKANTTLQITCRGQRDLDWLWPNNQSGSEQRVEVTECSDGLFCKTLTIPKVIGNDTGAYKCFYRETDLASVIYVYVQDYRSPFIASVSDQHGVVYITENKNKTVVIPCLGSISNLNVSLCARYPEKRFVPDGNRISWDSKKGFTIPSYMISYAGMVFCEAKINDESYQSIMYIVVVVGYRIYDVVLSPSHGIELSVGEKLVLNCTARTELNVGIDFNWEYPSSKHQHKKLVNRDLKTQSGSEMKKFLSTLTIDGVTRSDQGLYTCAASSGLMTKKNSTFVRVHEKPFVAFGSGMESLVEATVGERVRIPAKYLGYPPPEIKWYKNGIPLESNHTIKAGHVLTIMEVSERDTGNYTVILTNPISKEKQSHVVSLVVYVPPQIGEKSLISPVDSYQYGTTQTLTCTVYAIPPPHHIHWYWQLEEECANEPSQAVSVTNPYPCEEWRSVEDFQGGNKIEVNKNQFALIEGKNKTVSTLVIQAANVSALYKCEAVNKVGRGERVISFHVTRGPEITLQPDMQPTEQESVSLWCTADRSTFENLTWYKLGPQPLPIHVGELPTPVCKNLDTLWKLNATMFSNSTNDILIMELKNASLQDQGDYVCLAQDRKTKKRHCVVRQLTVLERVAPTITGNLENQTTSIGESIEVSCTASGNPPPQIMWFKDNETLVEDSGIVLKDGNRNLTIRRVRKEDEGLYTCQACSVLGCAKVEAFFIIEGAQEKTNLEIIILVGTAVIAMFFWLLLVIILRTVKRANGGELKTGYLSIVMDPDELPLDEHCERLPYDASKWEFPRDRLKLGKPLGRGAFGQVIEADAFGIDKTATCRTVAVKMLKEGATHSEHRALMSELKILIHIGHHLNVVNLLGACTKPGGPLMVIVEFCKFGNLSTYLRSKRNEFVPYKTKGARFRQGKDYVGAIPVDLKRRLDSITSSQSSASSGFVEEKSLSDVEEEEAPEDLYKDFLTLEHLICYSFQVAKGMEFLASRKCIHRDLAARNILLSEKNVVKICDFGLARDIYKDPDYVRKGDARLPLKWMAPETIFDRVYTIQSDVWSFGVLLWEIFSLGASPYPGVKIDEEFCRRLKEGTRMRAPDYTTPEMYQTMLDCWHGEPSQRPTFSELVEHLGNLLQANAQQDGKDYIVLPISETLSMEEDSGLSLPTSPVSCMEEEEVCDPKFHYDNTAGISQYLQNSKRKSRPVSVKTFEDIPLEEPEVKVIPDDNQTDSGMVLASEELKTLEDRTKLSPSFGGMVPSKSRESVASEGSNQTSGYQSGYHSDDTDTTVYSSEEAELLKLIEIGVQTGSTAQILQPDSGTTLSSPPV

| Compound | Ratio IC50 |
| --- | --- |
| Nc1nc(Nc2ccc(Br)cc2Cl)c2cc(Cc3ccc(Cl)cc3Cl)[nH]c2n1 | 100 |
| CC(C)c1ccc(Nc2nc(N)nc3[nH]c(Cc4ccc(Cl)cc4Cl)cc23)cc1 | 8 |

Next, values leading:

| Ratio IC50 | Compound |
| --- | --- |
| 0.26 | Nc1nc(Nc2ccc(Cl)cc2F)c2cc(Cc3ccc(Cl)cc3Cl)[nH]c2n1 |
| 40 | Nc1nc(Nc2cccc(F)c2)c2cc(Cc3ccc(Cl)cc3Cl)[nH]c2n1 |

Tested on: B16-F10
Experiment: not given
Conditions: Mus musculus, 10 mg/kg

| Compound | inhibition |
| --- | --- |
| Cc1[nH]c(/C=C2\C(=O)Nc3ccccc32)c(C)c1CCC(=O)O [ORANTINIB] | Active |

Tested on: B16-F10
Experiment: Antitumor activity against mouse B16F10 cells xenografted in NCr nu/nu mouse assessed as antiangiogenic activity-related decrease in tumor vascularity at 35 mg/kg, ip administered after 9 days of tumor implantation for weekly 3 times measured on day 28 post-implantation
Format: functional, organism-based
Parameters: dose 35 mg/kg
Conditions: not given
Outline: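 50,000 B16-F10 melanoma cells injected SQ behind the ear of 8-week-old male athymic NCr nu/nu mice, 5–6 animals/group, two experiments. IP dosing in sterile water (from 30 mM DMSO stocks) Mon/Wed/Fri from day 9; shams got water. Tumors excised day 28, formalin-fixed, paraffin-embedded, H&E stained. Vessels counted per unit area in 5 fields at 100× and averaged. Mean ± SEM, one-way ANOVA, Neuman-Keuls.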

| Compound | inhibition |
| --- | --- |
| Nc1nc(Nc2ccc(Br)cc2Cl)c2cc(Cc3ccc(Cl)cc3Cl)[nH]c2n1 | Active |
| Cc1ccccc1Cc1cc2c(Nc3cccc(Br)c3)nc(N)nc2[nH]1 | Active |

Tested on: A-431
Experiment: Antiproliferative activity against human A431 cells after 48 hrs by quant dye staining-based UV spectroscopy
Format: functional, cell-based
Conditions: A-431, 48 h

| Compound | IC50 [µM] |
| --- | --- |
| Nc1nc(Nc2cccc(C(F)(F)F)c2)c2cc(Cc3ccc(Cl)cc3Cl)[nH]c2n1 | 195 |
| C#Cc1cccc(Nc2ncnc3[nH]c(Cc4ccc(Cl)cc4Cl)cc23)c1 | > 300 |
| Nc1nc(Nc2ccc(Br)cc2Cl)c2cc(Cc3ccc(Cl)cc3Cl)[nH]c2n1 | 16.2 |
| CC(C)c1ccc(Nc2nc(N)nc3[nH]c(Cc4ccc(Cl)cc4Cl)cc23)cc1 | 26.2 |
| CC(C)c1ccccc1Nc1nc(N)nc2[nH]c(Cc3ccc(Cl)cc3Cl)cc12 | 160 |

Continued, values first:

| IC50 [µM] | Compound |
| --- | --- |
| 13.8 | Nc1nc(Nc2ccc(C(F)(F)F)c(F)c2)c2cc(Cc3ccc(Cl)cc3Cl)[nH]c2n1 |
| 4.5 | Clc1ccc(Cc2cc3c(Nc4cccc(Br)c4)ncnc3[nH]2)c(Cl)c1 |
| > 300 | FC(F)(F)c1cccc(Nc2ncnc3[nH]c(Cc4ccc(Cl)cc4Cl)cc23)c1 |
| 9.5 | Cc1ccccc1Cc1cc2c(Nc3cccc(Br)c3)ncnc2[nH]1 |
| 4.9 | Nc1nc(Nc2ccc(Cl)cc2F)c2cc(Cc3ccc(Cl)cc3Cl)[nH]c2n1 |
| 9.5 | C#Cc1cccc(Nc2nc(N)nc3[nH]c(Cc4ccc(Cl)cc4Cl)cc23)c1 |
| 45.2 | Nc1nc(Nc2cccc(F)c2)c2cc(Cc3ccc(Cl)cc3Cl)[nH]c2n1 |
| 191 | COc1ccc(OC)c(Cc2cc3c(Nc4cccc(Br)c4)ncnc3[nH]2)c1 |

Tested on: B16-F10
Experiment: not given
Conditions: Mus musculus, 10 mg/kg
Remark: another data set of the same source

| Compound | inhibition |
| --- | --- |
| Cc1[nH]c(/C=C2\C(=O)Nc3ccccc32)c(C)c1CCC(=O)O [ORANTINIB] | Active |

Biological target: Vascular endothelial growth factor receptor 1 (Homo sapiens, UniProt P17948)
Experiment: Inhibition of VEGFR1 phosphorylation in human A498 cells after 10 mins by FLISA
Format: cell-based
Conditions: not given

Chain of Vascular endothelial growth factor receptor 1 (P17948 whole entry): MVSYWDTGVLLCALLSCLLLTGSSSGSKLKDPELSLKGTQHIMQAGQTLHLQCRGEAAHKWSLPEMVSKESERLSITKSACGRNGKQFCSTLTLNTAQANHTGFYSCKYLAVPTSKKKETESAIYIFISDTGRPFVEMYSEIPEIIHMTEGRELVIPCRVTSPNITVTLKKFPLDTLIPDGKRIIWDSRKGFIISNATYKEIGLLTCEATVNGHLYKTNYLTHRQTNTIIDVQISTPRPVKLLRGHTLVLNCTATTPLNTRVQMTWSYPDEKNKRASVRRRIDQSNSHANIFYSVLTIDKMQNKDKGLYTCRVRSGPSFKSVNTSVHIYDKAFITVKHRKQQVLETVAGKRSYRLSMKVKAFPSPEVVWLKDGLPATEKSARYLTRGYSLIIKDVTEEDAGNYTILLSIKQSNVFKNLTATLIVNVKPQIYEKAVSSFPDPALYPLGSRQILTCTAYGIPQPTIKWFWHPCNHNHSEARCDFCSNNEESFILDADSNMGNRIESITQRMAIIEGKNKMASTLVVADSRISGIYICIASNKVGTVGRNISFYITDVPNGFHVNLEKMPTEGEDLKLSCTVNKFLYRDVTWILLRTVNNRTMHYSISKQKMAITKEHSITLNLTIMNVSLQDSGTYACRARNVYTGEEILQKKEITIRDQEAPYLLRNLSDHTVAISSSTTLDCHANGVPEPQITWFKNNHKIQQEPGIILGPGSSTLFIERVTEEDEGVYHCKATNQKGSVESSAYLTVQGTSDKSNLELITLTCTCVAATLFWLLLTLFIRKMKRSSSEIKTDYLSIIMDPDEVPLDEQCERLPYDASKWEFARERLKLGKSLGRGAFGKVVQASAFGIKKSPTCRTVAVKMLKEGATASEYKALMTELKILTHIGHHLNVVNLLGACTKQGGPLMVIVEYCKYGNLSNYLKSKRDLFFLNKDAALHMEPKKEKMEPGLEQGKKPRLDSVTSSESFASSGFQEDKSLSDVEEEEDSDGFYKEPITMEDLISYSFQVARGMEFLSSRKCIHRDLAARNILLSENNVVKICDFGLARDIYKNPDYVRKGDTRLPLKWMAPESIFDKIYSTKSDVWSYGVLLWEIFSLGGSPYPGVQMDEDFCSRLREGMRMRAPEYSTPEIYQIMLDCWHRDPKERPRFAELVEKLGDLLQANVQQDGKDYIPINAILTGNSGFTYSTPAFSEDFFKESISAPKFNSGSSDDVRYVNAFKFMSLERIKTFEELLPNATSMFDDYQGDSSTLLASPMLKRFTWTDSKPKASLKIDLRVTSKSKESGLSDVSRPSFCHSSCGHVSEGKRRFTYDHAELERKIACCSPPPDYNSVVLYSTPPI

| Compound | IC50 [µM] |
| --- | --- |
| Nc1nc(Nc2cccc(C(F)(F)F)c2)c2cc(Cc3ccc(Cl)cc3Cl)[nH]c2n1 | 156 |
| C#Cc1cccc(Nc2ncnc3[nH]c(Cc4ccc(Cl)cc4Cl)cc23)c1 | > 300 |
| Nc1nc(Nc2ccc(Br)cc2Cl)c2cc(Cc3ccc(Cl)cc3Cl)[nH]c2n1 | > 300 |
| CC(C)c1ccc(Nc2nc(N)nc3[nH]c(Cc4ccc(Cl)cc4Cl)cc23)cc1 | 157 |
| CC(C)c1ccccc1Nc1nc(N)nc2[nH]c(Cc3ccc(Cl)cc3Cl)cc12 | 163 |

Continued, values first:

| IC50 [µM] | Compound |
| --- | --- |
| > 300 | Nc1nc(Nc2ccc(C(F)(F)F)c(F)c2)c2cc(Cc3ccc(Cl)cc3Cl)[nH]c2n1 |
| 151 | Clc1ccc(Cc2cc3c(Nc4cccc(Br)c4)ncnc3[nH]2)c(Cl)c1 |
| > 300 | FC(F)(F)c1cccc(Nc2ncnc3[nH]c(Cc4ccc(Cl)cc4Cl)cc23)c1 |
| > 300 | Cc1ccccc1Cc1cc2c(Nc3cccc(Br)c3)ncnc2[nH]1 |
| 70.9 | Nc1nc(Nc2ccc(Cl)cc2F)c2cc(Cc3ccc(Cl)cc3Cl)[nH]c2n1 |
| > 300 | C#Cc1cccc(Nc2nc(N)nc3[nH]c(Cc4ccc(Cl)cc4Cl)cc23)c1 |
| 163 | Nc1nc(Nc2cccc(F)c2)c2cc(Cc3ccc(Cl)cc3Cl)[nH]c2n1 |
| > 300 | COc1ccc(OC)c(Cc2cc3c(Nc4cccc(Br)c4)ncnc3[nH]2)c1 |

Tested on: B16-F10
Experiment: not given
Conditions: Mus musculus, 10 mg/kg
Remark: another data set of the same source

| Compound | inhibition |
| --- | --- |
| Cc1[nH]c(/C=C2\C(=O)Nc3ccccc32)c(C)c1CCC(=O)O [ORANTINIB] | Active |

Biological target: T1, Vascular endothelial growth factor receptor 2
Experiment: Inhibition of VEGFR2 phosphorylation in human U251 cells after 10 mins by FLISA
Format: cell-based, U-251
Conditions: not given

| Compound | IC50 [µM] |
| --- | --- |
| Nc1nc(Nc2cccc(C(F)(F)F)c2)c2cc(Cc3ccc(Cl)cc3Cl)[nH]c2n1 | > 300 |
| C#Cc1cccc(Nc2ncnc3[nH]c(Cc4ccc(Cl)cc4Cl)cc23)c1 | > 300 |
| Nc1nc(Nc2ccc(Br)cc2Cl)c2cc(Cc3ccc(Cl)cc3Cl)[nH]c2n1 | 0.1 |
| CC(C)c1ccc(Nc2nc(N)nc3[nH]c(Cc4ccc(Cl)cc4Cl)cc23)cc1 | 1.4 |
| CC(C)c1ccccc1Nc1nc(N)nc2[nH]c(Cc3ccc(Cl)cc3Cl)cc12 | > 300 |

Further lines, results first:

| IC50 [µM] | Compound |
| --- | --- |
| 113 | Nc1nc(Nc2ccc(C(F)(F)F)c(F)c2)c2cc(Cc3ccc(Cl)cc3Cl)[nH]c2n1 |
| > 300 | Clc1ccc(Cc2cc3c(Nc4cccc(Br)c4)ncnc3[nH]2)c(Cl)c1 |
| > 300 | FC(F)(F)c1cccc(Nc2ncnc3[nH]c(Cc4ccc(Cl)cc4Cl)cc23)c1 |
| 27.2 | Cc1ccccc1Cc1cc2c(Nc3cccc(Br)c3)ncnc2[nH]1 |
| 45.7 | Nc1nc(Nc2ccc(Cl)cc2F)c2cc(Cc3ccc(Cl)cc3Cl)[nH]c2n1 |
| 85.6 | C#Cc1cccc(Nc2nc(N)nc3[nH]c(Cc4ccc(Cl)cc4Cl)cc23)c1 |
| 0.3 | Nc1nc(Nc2cccc(F)c2)c2cc(Cc3ccc(Cl)cc3Cl)[nH]c2n1 |
| > 300 | COc1ccc(OC)c(Cc2cc3c(Nc4cccc(Br)c4)ncnc3[nH]2)c1 |

Tested on: B16-F10
Experiment: Antitumor activity against mouse B16F10 cells xenografted in NCr nu/nu mouse assessed as inhibition of tumor growth at 35 mg/kg, ip administered after 9 days of tumor implantation for weekly 3 times measured on day 28 post-implantation
Format: functional, organism-based
Parameters: dose 35 mg/kg
Conditions: not given
Outline: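 B16-F10 cells (50,000) implanted SQ behind the ear of 8-week-old male athymic NCr nu/nu mice, 5–6/group, two experiments. IP dosing in sterile water (from 30 mM DMSO stocks) Mon/Wed/Fri from day 9; water-only shams. Length, width and depth measured by calipers three times weekly; volume = L×W×D. Growth rate is the linear-regression slope from day 9 to day 28. Mean ± SEM, one-way ANOVA.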

| Compound | inhibition |
| --- | --- |
| Nc1nc(Nc2ccc(Br)cc2Cl)c2cc(Cc3ccc(Cl)cc3Cl)[nH]c2n1 | Active |
| Cc1ccccc1Cc1cc2c(Nc3cccc(Br)c3)nc(N)nc2[nH]1 | Active |

Biological target: T2, Platelet-derived growth factor receptor beta (Homo sapiens, UniProt P09619)
Experiment: Inhibition of PDGF-stimulated PDGFRbeta phosphorylation expressed in human SF-539 cells by chemiluminescence assay
Conditions: not given

T2 sequence (P09619 whole entry): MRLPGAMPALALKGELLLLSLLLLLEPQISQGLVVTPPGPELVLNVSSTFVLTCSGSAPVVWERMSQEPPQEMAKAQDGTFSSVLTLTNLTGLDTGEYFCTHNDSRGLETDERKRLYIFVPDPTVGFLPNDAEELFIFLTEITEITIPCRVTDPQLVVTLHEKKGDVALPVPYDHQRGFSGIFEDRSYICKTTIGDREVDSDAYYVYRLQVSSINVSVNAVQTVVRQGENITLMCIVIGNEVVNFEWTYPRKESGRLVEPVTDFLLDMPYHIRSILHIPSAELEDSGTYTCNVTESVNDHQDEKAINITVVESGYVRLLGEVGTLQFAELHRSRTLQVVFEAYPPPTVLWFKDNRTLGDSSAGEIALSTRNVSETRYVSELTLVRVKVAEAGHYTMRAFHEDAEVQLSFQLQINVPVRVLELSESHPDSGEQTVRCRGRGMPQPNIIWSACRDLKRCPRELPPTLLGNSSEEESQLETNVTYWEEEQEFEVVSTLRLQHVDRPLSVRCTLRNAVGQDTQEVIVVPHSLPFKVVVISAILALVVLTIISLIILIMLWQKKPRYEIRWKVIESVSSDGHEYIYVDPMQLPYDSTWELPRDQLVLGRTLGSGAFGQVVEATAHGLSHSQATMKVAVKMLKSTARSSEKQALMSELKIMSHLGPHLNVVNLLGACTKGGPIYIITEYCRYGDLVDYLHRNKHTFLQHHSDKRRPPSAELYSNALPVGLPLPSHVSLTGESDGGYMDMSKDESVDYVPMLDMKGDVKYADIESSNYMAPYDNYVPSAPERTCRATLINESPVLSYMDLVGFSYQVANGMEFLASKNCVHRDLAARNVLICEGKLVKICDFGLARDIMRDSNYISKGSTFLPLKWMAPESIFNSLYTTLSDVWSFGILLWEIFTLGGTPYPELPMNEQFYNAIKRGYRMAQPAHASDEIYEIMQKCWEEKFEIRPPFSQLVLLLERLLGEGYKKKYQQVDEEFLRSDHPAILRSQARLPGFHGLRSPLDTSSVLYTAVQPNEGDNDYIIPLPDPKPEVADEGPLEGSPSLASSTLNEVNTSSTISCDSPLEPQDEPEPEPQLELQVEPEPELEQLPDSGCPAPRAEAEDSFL

| IC50 [µM] | Compound |
| --- | --- |
| 0.1 | Cc1[nH]c(/C=C2\C(=O)Nc3ccccc32)c(C)c1CCC(=O)O [ORANTINIB] |

Biological target: T2, Platelet-derived growth factor receptor beta
Experiment: Inhibition of PDGFRbeta phosphorylation in human SF539 cells after 10 mins by FLISA
Conditions: not given

| Compound | IC50 [µM] |
| --- | --- |
| Nc1nc(Nc2cccc(C(F)(F)F)c2)c2cc(Cc3ccc(Cl)cc3Cl)[nH]c2n1 | > 300 |
| C#Cc1cccc(Nc2ncnc3[nH]c(Cc4ccc(Cl)cc4Cl)cc23)c1 | 142 |
| Nc1nc(Nc2ccc(Br)cc2Cl)c2cc(Cc3ccc(Cl)cc3Cl)[nH]c2n1 | > 300 |
| CC(C)c1ccc(Nc2nc(N)nc3[nH]c(Cc4ccc(Cl)cc4Cl)cc23)cc1 | 175 |
| CC(C)c1ccccc1Nc1nc(N)nc2[nH]c(Cc3ccc(Cl)cc3Cl)cc12 | 43 |
| Cc1ccccc1Cc1cc2c(Nc3cccc(Br)c3)nc(N)nc2[nH]1 | > 50 |

Further lines, results first:

| IC50 [µM] | Compound |
| --- | --- |
| > 300 | Nc1nc(Nc2ccc(C(F)(F)F)c(F)c2)c2cc(Cc3ccc(Cl)cc3Cl)[nH]c2n1 |
| 220 | Clc1ccc(Cc2cc3c(Nc4cccc(Br)c4)ncnc3[nH]2)c(Cl)c1 |
| 110 | FC(F)(F)c1cccc(Nc2ncnc3[nH]c(Cc4ccc(Cl)cc4Cl)cc23)c1 |
| 182 | Cc1ccccc1Cc1cc2c(Nc3cccc(Br)c3)ncnc2[nH]1 |
| 24.6 | Nc1nc(Nc2ccc(Cl)cc2F)c2cc(Cc3ccc(Cl)cc3Cl)[nH]c2n1 |
| > 300 | C#Cc1cccc(Nc2nc(N)nc3[nH]c(Cc4ccc(Cl)cc4Cl)cc23)c1 |
| 183 | Nc1nc(Nc2cccc(F)c2)c2cc(Cc3ccc(Cl)cc3Cl)[nH]c2n1 |
| 171 | COc1ccc(OC)c(Cc2cc3c(Nc4cccc(Br)c4)ncnc3[nH]2)c1 |

Tested on: B16-F10
Experiment: Antitumor activity against mouse B16F10 cells xenografted in NCr nu/nu mouse assessed as inhibition of lung metastasis at 35 mg/kg, ip administered after 9 days of tumor implantation for weekly 3 times measured on day 28 post-implantation by hematoxylin-eosin staining
Format: functional, organism-based
Parameters: dose 35 mg/kg
Conditions: not given
Outline: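 Male athymic NCr nu/nu mice (8 weeks) received 50,000 B16-F10 cells SQ behind the ear, 5–6/group, two experiments. Drug given IP in sterile water (from 30 mM DMSO stocks) Mon/Wed/Fri starting day 9; shams received water. On day 28 lungs excised, formalin-fixed, paraffin-embedded. Metastases per lung lobe counted on three H&E sections. Mean ± SEM, one-way ANOVA with Neuman-Keuls.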

| Compound | inhibition |
| --- | --- |
| Nc1nc(Nc2ccc(Br)cc2Cl)c2cc(Cc3ccc(Cl)cc3Cl)[nH]c2n1 | Active |
| Cc1ccccc1Cc1cc2c(Nc3cccc(Br)c3)nc(N)nc2[nH]1 | Active |
